The values that follow come from ChEMBL document CHEMBL1125281, “Identification and synthesis of a receptor binding site of human anaphylatoxin C5a” (J Med Chem, 1991).

Each structure is given as a SMILES string. pKi: −log10 of the molar value. Where a SMILES comes first, the peptide text is derived from it.

In assay [1] the target is T1, C5a anaphylatoxin chemotactic receptor 1 (Homo sapiens, UniProt P21730).
T1 sequence (P21730 whole entry): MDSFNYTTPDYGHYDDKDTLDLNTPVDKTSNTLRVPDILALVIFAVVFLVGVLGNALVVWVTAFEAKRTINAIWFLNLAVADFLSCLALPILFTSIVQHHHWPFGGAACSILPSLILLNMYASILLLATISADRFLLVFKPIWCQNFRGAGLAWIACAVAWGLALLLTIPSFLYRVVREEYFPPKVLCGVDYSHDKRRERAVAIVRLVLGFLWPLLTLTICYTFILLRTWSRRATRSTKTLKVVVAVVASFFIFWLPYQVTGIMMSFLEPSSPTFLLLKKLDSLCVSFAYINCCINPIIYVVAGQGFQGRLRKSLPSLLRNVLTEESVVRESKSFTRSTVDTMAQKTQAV
The assay can be described thus: Compound was tested for the inhibition of [125I]C5a anaphylatoxin chemotactic receptor binding to PMNL membranes at a concentration of 0.1-1 mM.

Assay [2] has as its target T2, C5a anaphylatoxin chemotactic receptor 1 (Homo sapiens) (UniProt P21730).
T2 sequence (whole entry): T1 sequence (P21730 whole entry)
The assay is described as follows: Compound was tested for the inhibition of [125I]C5a binding to C5a anaphylatoxin chemotactic receptor in PMNL membranes. It is filed as cell membranes. The settings on record: concentration not given here.

For assay [3], the target named is T1, C5a anaphylatoxin chemotactic receptor 1. The assay is described as follows: Inhibition of [125I]C5a binding to C5a anaphylatoxin chemotactic receptor in PMNL intact cells; inactive. It is filed as cell-based. In short, it runs like this: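 Intact human PMNL isolated from peripheral blood by one-step density centrifugation. Cells incubated 20 min at 23 °C with [125I]C5a (1 × 10⁻⁹ M), test peptide and protease inhibitors. Cells separated from free ligand by centrifugation through silicone oil at 10000g; pellet γ counts read.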

Assay [4] shares this target. The assay is described as follows: Compound was tested for the inhibition of [125I]C5a binding to C5a anaphylatoxin chemotactic receptor in PMNL membranes; inactive. The assay is classed as cell membranes.
For assay [5] the target is unchanged. The assay is described as follows: Inhibition of [125I]-C5a anaphylatoxin chemotactic receptor binding to PMNL membranes.
Assay [6] has as its target T2, C5a anaphylatoxin chemotactic receptor 1 (Homo sapiens). The assay is described as follows: Compound was tested for the inhibition of [125I]C5a anaphylatoxin chemotactic receptor binding to PMNL intact cells at a concentration of 0.1-1 mM. It is filed as cell-based.
Assay [7] concerns the target T1, C5a anaphylatoxin chemotactic receptor 1. The assay is described as follows: Compound was tested for the inhibition of [125I]C5a binding to C5a anaphylatoxin chemotactic receptor binding to PMNL membranes.

As usually defined, the pKi is −log10 of the Ki, conventionally taken in molar units. `CC[C@H](C)[C@H](NC(=O)[C@H](CC(N)=O)NC(=O)[C@H](C)NC(=O)[C@H](CCCNC(=N)N)NC(=O)[C@H](CC(C)C)NC(=O)[C@H](CCC(N)=O)NC(=O)[C@@H](N)CO)C(=O)N[C@@H](CO)C(=O)N[C@@H](Cc1cnc[nH]1)C(=O)N[C@@H](CCCCN)C(=O)N[C@@H](CC(=O)O)C(=O)N[C@@H](CCSC)C(=O)N[C@@H](CCC(N)=O)C(=O)N[C@@H](CC(C)C)C(=O)NCC(=O)N[C@@H](CCCNC(=N)N)C(=O)O` (H-SQLRANISHKDMQLGR-OH): the pKi in assay [1] was 3.52.

By inhibition is commonly meant how much of the control response was suppressed. Compound `CSCC[C@H](NC(=O)[C@H](CC(=O)O)NC(=O)[C@H](CCCCN)NC(C)=O)C(=O)N[C@@H](CCC(N)=O)C(=O)N[C@@H](CC(C)C)C(=O)NCC(=O)N[C@@H](CCCN=C(N)N)C(=O)O` (Ac-KDMQLGR-OH) showed an inhibition in assay [2] of 30%. Moreover, the Ki entry in assay [3] is reported as “Not Active”.

In the case of `CSCC[C@H](NC(=O)[C@H](CC(=O)O)NC(C)=O)C(=O)N[C@@H](CCC(N)=O)C(=O)N[C@@H](CC(C)C)C(=O)NCC(=O)N[C@@H](CCCN=C(N)N)C(=O)O` (Ac-DMQLGR-OH), the Ki result in assay [4] and in assay [3] was “Not Active” each time.

On to `CC[C@H](C)[C@H](NC(=O)[C@H](CCSC)NC(C)=O)C(=O)N[C@@H](CCCCN)C(=O)N[C@@H](C)C(=O)N[C@@H](Cc1ccccc1)C(=O)N[C@H](C(=O)N[C@@H](CCC(=O)O)C(=O)N[C@@H](CCSC)C(=O)N[C@@H](CCSC)C(=O)N[C@H](C(=O)N[C@H](C(=O)N[C@@H](C)C(=O)N[C@@H](CO)C(=O)N[C@@H](CCC(N)=O)C(=O)N[C@@H](CC(C)C)C(=O)N[C@@H](CCCN=C(N)N)C(=O)N[C@@H](C)C(=O)N[C@@H](CC(N)=O)C(=O)N[C@H](C(=O)N[C@@H](CO)C(=O)N[C@@H](Cc1c[nH]cn1)C(=O)N[C@@H](CCCCN)C(=O)N[C@@H](CC(=O)O)C(=O)N[C@@H](CCSC)C(=O)N[C@@H](CCC(N)=O)C(=O)N[C@@H](CC(C)C)C(=O)NCC(=O)N[C@@H](CCCN=C(N)N)C(=O)O)[C@@H](C)CC)C(C)C)C(C)C)[C@@H](C)O` (Ac-MIKAFTEMMVVASQLRANISHKDMQLGR-OH), for which the negative-log Ki (pKi) in assay [5] was 4.00. The same compound registered an inhibition in assay [6] above 20%.

In assay [7], `CC[C@H](C)[C@H](NC(C)=O)C(=O)N[C@@H](CO)C(=O)N[C@@H](Cc1c[nH]cn1)C(=O)N[C@@H](CCCCN)C(=O)N[C@@H](CC(=O)O)C(=O)N[C@@H](CCSC)C(=O)N[C@@H](CCC(N)=O)C(=O)N[C@@H](CC(C)C)C(=O)N[C@@H](CCCN=C(N)N)C(=O)NCC(=O)N[C@@H](CCCN=C(N)N)C(=O)O` (Ac-ISHKDMQLRGR-OH) gave a pKi of 4.00. The Ki entry in assay [3] is listed as “Not Active”.

In the case of `CC[C@H](C)[C@H](NC(=O)[C@H](CC(N)=O)NC(=O)[C@H](C)NC(=O)[C@H](CCCN=C(N)N)NC(=O)[C@H](CC(C)C)NC(=O)[C@H](CCC(N)=O)NC(=O)[C@H](CO)NC(=O)[C@H](C)NC(=O)[C@@H](NC(=O)[C@@H](NC(=O)[C@H](CCSC)NC(=O)[C@H](CCSC)NC(=O)[C@H](CCC(=O)O)NC(=O)[C@@H](NC(=O)[C@@H](N)Cc1ccccc1)[C@@H](C)O)C(C)C)C(C)C)C(=O)N[C@@H](CO)C(=O)N[C@@H](Cc1c[nH]cn1)C(=O)N[C@@H](CCCCN)C(=O)N[C@@H](CC(=O)O)C(=O)N[C@@H](CCSC)C(=O)N[C@@H](CCC(N)=O)C(=O)N[C@@H](CC(C)C)C(=O)NCC(=O)N[C@@H](CCCN=C(N)N)C(=O)O` (H-FTEMMVVASQLRANISHKDMQLGR-OH), the inhibition in assay [6] was above 20%.
